Experimental data published in PMC12086512 (Protein Science : A Publication of the Protein Society, 2025).

Key:
[1] = tested on: His‐p67C (p67 residues 572–651); assay: ELISA, binding to immobilized p67C; set-up: species or system Theileria parva; conditions: 50 nM antibody
How it was run: (§1)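 Proteins coated overnight at 4°C in PBS: full-length C-His p67 (Expi293, Ni-NTA), p67 fragments (E. coli BL21(DE3), GST/6xHis fusion, glutathione resin, TEV cleavage where needed), ubiquitin or BSA. Fab detected with HRP anti-FLAG, IgG with HRP anti-Fc. Eight washes with PBS/0.25% Tween 20 between steps. TMB 2 min, stopped with 1.0 M phosphoric acid, A450 read.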

ubiquitin = assay: ELISA, negative control protein ubiquitin; format: binding; conditions: serial dilutions of Fab
How it was run: as §1

bovine serum albumin = assay: ELISA, negative control protein BSA; format: binding; conditions: serial dilutions of Fab
How it was run: as §1

full‐length p67 = assay: ELISA, binding to full-length p67; set-up: species or system Theileria parva; conditions: 50 nM antibody
How it was run: as §1

p67^1 (residues 572–612) = assay: ELISA, binding to p67^1; set-up: species or system Theileria parva; conditions: 50 nM antibody
How it was run: as §1

T. parva sporozoites = assay: In vitro sporozoite neutralization assay with bovine PBMCs; format: cell-based, Theileria parva; conditions: exact values not determined due to incomplete fitting

B1: Fab B11: phage-derived synthetic human Fab binding p67C, neutralizes T. parva sporozoites (antibody, V domains shown)
VH: EVQLVESGGGLVQPGGSLRLSCAASGFNISSSSIHWVRQAPGKGLEWVASISPYYSSTSYADSVKGRFTISADTSKNTAYLQMNSLRAEDTAVYYCARGPGYAMDYWGQGTLVTVSS
VL: DIQMTQSPSSLSASVGDRVTITCRASQSVSSAVAWYQQKPGKAPKLLIYSASSLYSGVPSRFSGSRSGTDFTLTISSLQPEDFATYYCQQYYYAPITFGQGTKVEIK
- Binding to p67C [1]: bound
- Binding to control protein ubiquitin (ubiquitin): no detectable binding
- Binding to control protein bovine serum albumin (bovine serum albumin): no detectable binding
- Binding to full-length p67 (full‐length p67): bound
- Binding to p67^1 (p67^1 (residues 572–612)): bound
- Fold less neutralizing potency than IgGs B11 and 21.4 (T. parva sporozoites): roughly 10 fold
